Data set [1] concerns Escherichia coli. Kind of data set: Antimicrobial activity against Escherichia coli JM107 by CLSI method. In kind it is functional. The following applies: for MIC50 / MIC: Escherichia coli, JM107; for MIC: read-out: MIC100.
In data set [2] the test system is Bacillus subtilis. The experiment in a line: Antimicrobial activity against Bacillus subtilis by CLSI method. In kind it is functional. The following applies: for MIC50 / MIC: Bacillus subtilis; for MIC: read-out: MIC100.
The test system of data set [3] is Staphylococcus aureus. The experiment in a line: Antimicrobial activity against Staphylococcus aureus by CLSI method. The following applies: for MIC50 / MIC: Staphylococcus aureus; for MIC: read-out: MIC100. In kind it is functional.
Data set [4] relates to Salmonella typhimurium. Kind of data set: Antimicrobial activity against Salmonella enterica LT2 ATCC 700720 by CLSI method. The following applies: for MIC50 / MIC: Salmonella enterica, LT2 ATCC 700720; for MIC: read-out: MIC100. In kind it is functional, Salmonella enterica subsp. enterica serovar Typhimurium.
The test system of data set [5] is MRC5. Kind of data set: Cytotoxicity against human MRC5 cells assessed as reduction in cell viability at 0.5 to 25 ug/ml after 24 hrs by MTT assay. In kind it is cell-based. The settings on record: mrc5, 24 h. The method, boiled down: (§1)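 MTT colorimetric viability test; human embryonic lung MRC5 cells or human lung cancer Calu-1 cells exposed 24 h to compound over 0.5–50 µg/ml; DMSO vehicle up to 0.4% v/v. Two or three independent experiments, each in triplicate, reported as mean ± SD.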
(In general: Formazan colour is commonly taken as a measure of viable cells.)

The subject of data set [6] is MRC5. The experiment in a line: Cytotoxicity against human MRC5 cells assessed as reduction in cell viability at 25 ug/ml after 24 hrs by MTT assay. In kind it is cell-based. The settings on record: mrc5, 24 h. The method, boiled down:
as §1

The test system of data set [7] is Calu-1. The experiment in a line: Cytotoxicity against human Calu1 cells assessed as reduction in cell viability at 50 ug/ml after 24 hrs by MTT assay. In kind it is cell-based. The following applies: calu-1, 24 h. The method, boiled down:
as §1

The structures appear in SMILES notation.

For the compound `CO/N=C(\C(=O)N[C@@H]1C(=O)N2C(C(=O)O)=C(CSc3nc(=O)c(=O)[nH]n3C)CS[C@H]12)c1csc(N)n1.[Na+]`, the MLD in data set [1] is greater than 1 µg/mL; in data set [2], “>=1 ug ml-1”; in data set [3], greater than 7 µg/mL; in data set [4], “>=2 ug ml-1”. The MIC50 in data set [1] was less than 0.25 µg/mL; in data set [2], less than 0.25 µg/mL; in data set [3] it was 2 to 4 µg/mL; in data set [4], less than 0.25 µg/mL. The MIC is 0.25 µg/mL in data set [1], 0.75 µg/mL in data set [2], 5.5 µg/mL in data set [3] and 0.25 µg/mL in data set [4].
Turning to `CC(=O)OCC1=C(C(=O)[O-])N2C(=O)[C@@H](NC(=O)CCCCCCCC3C(=O)N(c4ccccc4)C3c3ccccc3)[C@H]2SC1.[Na+]` (mixture of isomers), the MLD in data set [1] is greater than 256 µg/mL; in data set [2] it was greater than 16 µg/mL; in data set [3] it was “>=1 ug ml-1”; in data set [4], greater than 256 µg/mL. The MIC50 is greater than 256 µg/mL in data set [1], less than 0.25 µg/mL in data set [2], less than 0.25 µg/mL in data set [3] and greater than 256 µg/mL in data set [4]. For the same compound, the MIC in data set [1] was greater than 256 µg/mL; in data set [2], 0.75 µg/mL; in data set [3], 1 µg/mL; in data set [4] it was greater than 256 µg/mL.
Regarding `CC(=O)OCC1=C(C(=O)[O-])N2C(=O)[C@@H](NC(=O)CCC3C(=O)N(c4ccc(C)c(C)c4)C3c3ccccc3)[C@H]2SC1.[Na+]` (mixture of isomers), the MLD was greater than 256 µg/mL in data set [1], 64 µg/mL in data set [2], greater than 16 µg/mL in data set [3] and greater than 256 µg/mL in data set [4]. Moreover, the MIC50 in data set [1] was greater than 256 µg/mL; in data set [2], no more than 1 µg/mL; in data set [3], 1 µg/mL; in data set [4], greater than 256 µg/mL. The MIC in data set [1] was greater than 256 µg/mL; in data set [2] it was 2 µg/mL; in data set [3] it was 4 to 6 µg/mL; in data set [4] it was greater than 256 µg/mL. Besides, in data set [5], the Activity result is recorded as “Non-Toxic”.
For `CC(=O)OCC1=C(C(=O)[O-])N2C(=O)[C@@H](NC(=O)CC3C(=O)N(c4ccc(C)c(C)c4)C3c3ccccc3)[C@H]2SC1.[Na+]` (mixture of isomers), in data set [6], the Activity is given as 20%. Further, the MLD in data set [1] was greater than 256 µg/mL; in data set [2], “>=3.5 ug ml-1”; in data set [3] it was greater than 16 µg/mL; in data set [4], greater than 256 µg/mL. The MIC50 in data set [1] was greater than 256 µg/mL; in data set [2], less than 0.25 µg/mL; in data set [3], greater than 1 µg/mL; in data set [4], greater than 256 µg/mL. Also, the MIC in data set [1] was greater than 256 µg/mL; in data set [2] it was 3.5 µg/mL; in data set [3], 4 to 8 µg/mL; in data set [4], greater than 256 µg/mL.
Take `CC(=O)OCC1=C(C(=O)[O-])N2C(=O)[C@@H](NC(=O)CC3C(=O)N(c4ccccc4)C3c3ccccc3)[C@H]2SC1.[Na+]` (mixture of isomers): the MLD in data set [1] was greater than 256 µg/mL; in data set [2], greater than 2.5 µg/mL; in data set [3], greater than 3 µg/mL; in data set [4] it was greater than 256 µg/mL. Also, the MIC50 is greater than 256 µg/mL in data set [1], less than 0.25 µg/mL in data set [2], 0.75 µg/mL in data set [3] and greater than 256 µg/mL in data set [4]. Also, the MIC is greater than 256 µg/mL in data set [1], 2.5 µg/mL in data set [2], 2.5 µg/mL in data set [3] and greater than 256 µg/mL in data set [4].
In the case of `COc1ccc(N2C(=O)C(CCCCCCCC(=O)N[C@@H]3C(=O)N4C(C(=O)[O-])=C(COC(C)=O)CS[C@H]34)C2c2ccccc2)cc1.[Na+]` (mixture of isomers), the Activity in data set [6] was found to be 20%. The MLD was greater than 256 µg/mL in data set [1], “>=2 - 4 ug ml-1” in data set [2], 0.25 µg/mL in data set [3] and greater than 256 µg/mL in data set [4]. Moreover, the MIC50 in data set [1] is greater than 256 µg/mL; in data set [2], less than 0.12 µg/mL; in data set [3] it was greater than 0.12 µg/mL; in data set [4], greater than 256 µg/mL. Moreover, the MIC in data set [1] was greater than 256 µg/mL; in data set [2], 0.25 µg/mL; in data set [3] it was less than 0.25 µg/mL; in data set [4], greater than 256 µg/mL.
For the compound `COc1ccc(N2C(=O)C(CC(=O)N[C@@H]3C(=O)N4C(C(=O)[O-])=C(COC(C)=O)CS[C@H]34)C2c2ccc(Cl)cc2)cc1.[Na+]` (mixture of isomers), the MLD in data set [1] is greater than 256 µg/mL; in data set [2], greater than 256 µg/mL; in data set [3], greater than 32 µg/mL; in data set [4], greater than 256 µg/mL. The MIC50 is greater than 256 µg/mL in data set [1], less than 4 µg/mL in data set [2], 4 to 8 µg/mL in data set [3] and greater than 256 µg/mL in data set [4]. Further, the MIC was greater than 256 µg/mL in data set [1], 32 µg/mL in data set [2], 32 µg/mL in data set [3] and greater than 256 µg/mL in data set [4]. In addition, the Activity entry in data set [5] is on record as “Non-Toxic”.
In the case of `COc1ccc(N2C(=O)C(CC(=O)N[C@@H]3C(=O)N4C(C(=O)[O-])=C(COC(C)=O)CS[C@H]34)C2c2ccccc2)cc1.[Na+]` (mixture of isomers), the MLD in data set [1] is greater than 256 µg/mL; in data set [2], “>=128 ug ml-1”; in data set [3], greater than 1.5 µg/mL; in data set [4], greater than 256 µg/mL. Further, the MIC50 in data set [1] was greater than 256 µg/mL; in data set [2], less than 0.25 µg/mL; in data set [3], less than 0.25 µg/mL; in data set [4], greater than 256 µg/mL. Moreover, the MIC was greater than 256 µg/mL in data set [1], 0.75 µg/mL in data set [2], 1.5 µg/mL in data set [3] and greater than 256 µg/mL in data set [4]. The Activity entry in data set [5] was “Non-Toxic”.
Consider `CC(=O)OCC1=C(C(=O)[O-])N2C(=O)[C@@H](NC(=O)CCCCCC3C(=O)N(c4ccccc4)C3c3ccccc3)[C@H]2SC1.[Na+]` (mixture of isomers), for which the MLD in data set [1] was greater than 256 µg/mL; in data set [2] it was greater than 32 µg/mL; in data set [3] it was greater than 4 µg/mL; in data set [4], greater than 256 µg/mL. Further, the MIC50 in data set [1] was greater than 256 µg/mL; in data set [2], less than 0.25 µg/mL; in data set [3], 1.5 to 2 µg/mL; in data set [4] it was greater than 256 µg/mL. Further, the MIC in data set [1] was greater than 256 µg/mL; in data set [2], 0.5 µg/mL; in data set [3] it was 3.5 to 4 µg/mL; in data set [4], greater than 256 µg/mL. Moreover, the Activity entry in data set [5] was “Non-Toxic”; in data set [7], “Toxic”.
Consider `CC(=O)OCC1=C(C(=O)[O-])N2C(=O)[C@@H](NC(=O)CCC3C(=O)N(c4ccccc4)C3c3ccccc3)[C@H]2SC1.[Na+]` (mixture of isomers), for which the MLD in data set [1] is greater than 256 µg/mL; in data set [2] it was greater than 32 µg/mL; in data set [3], “>=3 ug ml-1”; in data set [4], greater than 256 µg/mL. Besides, the MIC50 in data set [1] is greater than 256 µg/mL; in data set [2], less than 0.25 µg/mL; in data set [3], 0.25 to 0.5 µg/mL; in data set [4], greater than 256 µg/mL. The MIC in data set [1] was greater than 256 µg/mL; in data set [2], 1 µg/mL; in data set [3], 2.5 µg/mL; in data set [4] it was greater than 256 µg/mL. In addition, the Activity result is listed as “Non-Toxic” in data set [5] and “Toxic” in data set [7].
Regarding `COc1ccc(N2C(=O)C(CC(=O)N[C@@H]3C(=O)N4C(C(=O)[O-])=C(COC(C)=O)CS[C@H]34)C2c2ccc([N+](=O)[O-])cc2)cc1.[Na+]` (mixture of isomers), the MLD is greater than 256 µg/mL in data set [1], greater than 256 µg/mL in data set [2], greater than 32 µg/mL in data set [3] and greater than 256 µg/mL in data set [4]. Besides, the MIC50 was greater than 256 µg/mL in data set [1], 8 µg/mL in data set [2], 4 to 8 µg/mL in data set [3] and greater than 256 µg/mL in data set [4]. The MIC in data set [1] is greater than 256 µg/mL; in data set [2], 32 µg/mL; in data set [3] it was 32 µg/mL; in data set [4] it was greater than 256 µg/mL. Also, in data set [5], the Activity result was “Non-Toxic”.
Take `COc1ccc(N2C(=O)C(CCCCCC(=O)N[C@@H]3C(=O)N4C(C(=O)[O-])=C(COC(C)=O)CS[C@H]34)C2c2ccccc2)cc1.[Na+]` (mixture of isomers): the MLD in data set [1] was greater than 256 µg/mL; in data set [2] it was “>=0.75 ug ml-1”; in data set [3] it was “>=1.75 - 2 ug ml-1”; in data set [4], greater than 256 µg/mL. Besides, the MIC50 is greater than 256 µg/mL in data set [1], less than 0.12 µg/mL in data set [2], 0.75 µg/mL in data set [3] and greater than 256 µg/mL in data set [4]. In addition, the MIC in data set [1] is greater than 256 µg/mL; in data set [2] it was 0.25 to 0.35 µg/mL; in data set [3] it was 1.75 µg/mL; in data set [4], greater than 256 µg/mL. The Activity result in data set [5] is “Non-Toxic”.

One may read the MIC50 as the lowest concentration that inhibits either 50% of growth or 50% of the strains tested, depending on the study.
